pIC50: −log10 of the molar value.
Assays:
[1] = target: GABA-A receptor; anion channel; assay: The concentration required to inhibit 50% of binding of [35S]TBPS to Gamma-aminobutyric acid A receptor to rat whole brain membranes.; format: cell membranes
[2] = tested on: Mus musculus; assay: Hypnotic dose was determined by observing loss of righting reflex for a minimum period of 30 sec in 50% of treated mice after i.v. administration.; format: functional
Method in brief: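 Male CFLP mice (25–35 g), tested in the light period. Groups of eight received an i.v. lateral tail vein injection over 10 s (10 mL kg-1) on a μmol/kg dose series, e.g. 2–16, with extra doses added. Vehicle was saline for amine salts; standards were in HPCD/saline, emulsion or saline. HD50 with 95% confidence limits was obtained by probit analysis of the fraction showing LRR ≥30 s.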

[3] = target: GABA-A receptor; anion channel (Bos taurus) (UniProt P10063+P08220+P20237+P08219+P10064+P22300); assay: Concentration required to potentiate GABA-evoked currents in voltage-clamped bovine chromaffin cells by 300%; format: functional
Method in brief: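 Adult bovine chromaffin cells, primary culture, recorded 4 h to 2 days after plating. Whole-cell patch clamp, continuous superfusion with 140 mM NaCl, 2.8 mM KCl, 2 mM MgCl2, 1 mM CaCl2, 10 mM HEPES (pH 7.2). CsCl-based pipette solution, room temperature (18–22 °C). Currents filtered at 500 Hz. Steroid concentration enhancing the GABA-evoked response by 300% of control was interpolated; mean ± SEM of N cells.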

SMILES | pIC50 [1] | HD50 [2] [µM/kg] | POT [3] [nM]
CC(=O)[C@H]1CC[C@H]2[C@@H]3CC[C@H]4C[C@H](O)[C@@H](N5CC(C)(C)SC(C)(C)C5)C[C@]4(C)[C@H]3C(=O)C[C@]12C | 6.64 | 61.8 | –
C[C@]12C[C@H](N3CCOCC3)[C@@H](O)C[C@@H]1CC[C@@H]1[C@@H]2CC[C@]2(C)[C@@H](C(=O)CO)CC[C@@H]12 | 5.52 | 31.6 | 2300
CC(=O)[C@H]1CC[C@H]2[C@@H]3CC[C@@H]4C[C@H](O)CC[C@]4(C)[C@H]3CC[C@]12C [ELTANOLONE] | 6.93 | 9.5 | 115
CC(=O)[C@H]1CC[C@H]2[C@@H]3CC[C@H]4C[C@H](O)[C@@H](N5CCO[C@@H](C)C5)C[C@]4(C)[C@H]3CC[C@]12C | 6.37 | 29 | –
CC(=O)[C@H]1CC[C@H]2[C@@H]3CC[C@H]4C[C@H](O)[C@@H](N5CCOCC5)C[C@]4(C)[C@H]3CC[C@]12C | – | 22.2 | 215
CC[C@H]1CN([C@H]2C[C@@]3(C)[C@@H](CC[C@H]4[C@@H]5CC[C@H](C(C)=O)[C@@]5(C)CC(=O)[C@@H]43)C[C@@H]2O)CCO1 | 5.83 | 15.1 | –
CCC[C@H]1CN([C@H]2C[C@@]3(C)[C@@H](CC[C@H]4[C@@H]5CC[C@H](C(C)=O)[C@@]5(C)CC(=O)[C@@H]43)C[C@@H]2O)CCO1 | 6.02 | 10.8 | –
CC(=O)OCC(=O)[C@H]1CC[C@H]2[C@@H]3CC[C@H]4C[C@H](O)[C@@H](N5CCOC(C)(C)C5)C[C@]4(C)[C@H]3C(=O)C[C@]12C | 6.02 | 21.1 | 1300
CC1(C)CN([C@H]2C[C@@]3(C)[C@@H](CC[C@H]4[C@@H]5CC[C@H](C(=O)CCl)[C@@]5(C)CC(=O)[C@@H]43)C[C@@H]2O)CCO1 | 6.69 | 13.4 | 450
CC(=O)[C@H]1CC[C@H]2[C@@H]3CC[C@H]4C[C@H](O)[C@@H](N5C[C@@H](C)O[C@@H](C)C5)C[C@]4(C)[C@H]3CC[C@]12C | – | 26 | –
CC1(C)CN([C@H]2C[C@@]3(C)[C@@H](CC[C@@H]4[C@@H]3CC[C@]3(C)[C@@H](C(=O)CCl)CC[C@@H]43)C[C@@H]2O)CCO1 | 7.41 | 17.6 | 380
CC(=O)SCC(=O)[C@H]1CC[C@H]2[C@@H]3CC[C@H]4C[C@H](O)[C@@H](N5CCOCC5)C[C@]4(C)[C@H]3CC[C@]12C | 6.63 | 33.8 | –
CC(=O)[C@H]1CC[C@H]2[C@@H]3CC[C@H]4C[C@H](O)[C@@H](N5CCSCC5)C[C@]4(C)[C@H]3CC[C@]12C | – | 40.5 | –
CC1(C)CN([C@H]2C[C@@]3(C)[C@@H](CC[C@@H]4[C@@H]3CC[C@]3(C)[C@@H](C(=O)CO)CC[C@@H]43)C[C@@H]2O)CCO1 | 6.57 | 18.4 | 310
CC(=O)[C@H]1CC[C@H]2[C@@H]3CC[C@H]4C[C@H](O)[C@@H](N5CCOC(C)(C)C5)C[C@]4(C)[C@H]3C(=O)C[C@]12C | – | 9.8 | 700
C[C@]12C[C@H](N3CCOCC3)[C@@H](O)C[C@@H]1CC[C@H]1[C@@H]3CC[C@H](C(=O)CO)[C@@]3(C)CC(=O)[C@@H]12 | 5.94 | 198.2 | –
CC1(C)CN([C@H]2C[C@@]3(C)[C@@H](CC[C@H]4[C@@H]5CC[C@H](C(=O)CO)[C@@]5(C)CC(=O)[C@@H]43)C[C@@H]2O)CCO1 | 5.25 | 42.3 | 4400
CC(=O)[C@H]1CC[C@H]2[C@@H]3CC[C@H]4C[C@H](O)[C@@H](N5CCO[C@H](CC(C)C)C5)C[C@]4(C)[C@H]3C(=O)C[C@]12C | 7.28 | 6.5 | –
CC(=O)OCC(=O)[C@H]1CC[C@H]2[C@@H]3CC[C@H]4C[C@H](O)[C@@H](N5CCOCC5)C[C@]4(C)[C@H]3CC[C@]12C | 6.57 | 31 | 660
CC(=O)[C@H]1CC[C@H]2[C@@H]3CC[C@H]4C[C@H](O)[C@@H](N5CCSC(C)(C)C5)C[C@]4(C)[C@H]3CC[C@]12C | 6.94 | 51.9 | –

SMILES | pIC50 [1] | HD50 [2] [µM/kg] | POT [3] [nM]
CC(=O)[C@H]1CC[C@H]2[C@@H]3CC[C@H]4C[C@H](O)[C@@H](N5CCO[C@@H](Cc6ccccc6)C5)C[C@]4(C)[C@H]3C(=O)C[C@]12C | 7.00 | 12.8 | –
CCCCC1(CCCC)CN([C@H]2C[C@@]3(C)[C@@H](CC[C@H]4[C@@H]5CC[C@H](C(C)=O)[C@@]5(C)CC(=O)[C@@H]43)C[C@@H]2O)CCO1 | 7.28 | 31.1 | –
CC(=O)[C@H]1CC[C@H]2[C@@H]3CC[C@H]4C[C@H](O)[C@@H](N5CCO[C@H](C)C5)C[C@]4(C)[C@H]3CC[C@]12C | 6.43 | 15 | 250
CC(=O)[C@H]1CC[C@H]2[C@@H]3CC[C@H]4C[C@H](O)[C@@H](N5CCSCC5)C[C@]4(C)[C@H]3C(=O)C[C@]12C | 5.86 | 20 | –
CC(=O)[C@H]1CC[C@H]2[C@@H]3CC[C@H]4C[C@H](O)[C@@H](N5CCO[C@H](Cc6ccccc6)C5)C[C@]4(C)[C@H]3C(=O)C[C@]12C | 6.88 | 12.6 | –
C[C@]12C[C@H](N3CCOCC3)[C@@H](O)C[C@@H]1CC[C@@H]1[C@@H]2CC[C@]2(C)[C@@H](C(=O)CBr)CC[C@@H]12 | 6.83 | 22.8 | –
CC[C@H]1CN([C@H]2C[C@@]3(C)[C@@H](CC[C@@H]4[C@@H]3CC[C@]3(C)[C@@H](C(C)=O)CC[C@@H]43)C[C@@H]2O)CCO1 | – | 22.7 | –
CC1(C)CN([C@H]2C[C@@]3(C)[C@@H](CC[C@H]4[C@@H]5CC[C@H](C(=O)CN=[N+]=[N-])[C@@]5(C)CC(=O)[C@@H]43)C[C@@H]2O)CCO1 | 5.66 | 10.7 | –
CCC1(CC)CN([C@H]2C[C@@]3(C)[C@@H](CC[C@H]4[C@@H]5CC[C@H](C(C)=O)[C@@]5(C)CC(=O)[C@@H]43)C[C@@H]2O)CCO1 | 7.10 | 12 | –
CC(=O)[C@H]1CC[C@H]2[C@@H]3CC[C@H]4C[C@H](O)CC[C@]4(C)[C@H]3C(=O)C[C@]12C [ALFAXALONE] | – | 6.3 | 700
C[C@]12CC[C@@H](O)C[C@@H]1CC[C@@H]1[C@@H]2CC[C@]2(C)[C@@H](C(=O)CO)CC[C@@H]12 | 6.66 | 18.5 | 300
CC1(C)CN([C@H]2C[C@@]3(C)[C@@H](CC[C@H]4[C@@H]5CC[C@H](C(=O)CSC#N)[C@@]5(C)CC(=O)[C@@H]43)C[C@@H]2O)CCO1 | 6.50 | 10 | –
CC(=O)OCC(=O)[C@H]1CC[C@H]2[C@@H]3CC[C@H]4C[C@H](O)[C@@H](N5CCOC(C)(C)C5)C[C@]4(C)[C@H]3CC[C@]12C | 6.41 | 16.9 | –
CC[C@@H]1CN([C@H]2C[C@@]3(C)[C@@H](CC[C@@H]4[C@@H]3CC[C@]3(C)[C@@H](C(C)=O)CC[C@@H]43)C[C@@H]2O)CCO1 | 6.04 | 11.2 | –
CCC[C@@H]1CN([C@H]2C[C@@]3(C)[C@@H](CC[C@H]4[C@@H]5CC[C@H](C(C)=O)[C@@]5(C)CC(=O)[C@@H]43)C[C@@H]2O)CCO1 | 6.85 | 6.4 | –
CC(=O)[C@H]1CC[C@H]2[C@@H]3CC[C@H]4C[C@H](O)[C@@H](N5CCOC(c6ccccc6)(c6ccccc6)C5)C[C@]4(C)[C@H]3C(=O)C[C@]12C | 6.30 | 49.9 | –
CC(=O)[C@H]1CC[C@H]2[C@@H]3CC[C@H]4C[C@H](O)[C@@H](N5CCO[C@H](C)C5)C[C@]4(C)[C@H]3C(=O)C[C@]12C | 5.94 | 17 | –
CCO[C@H]1C[C@@]2(C)[C@@H](CC[C@@H]3[C@@H]2[C@H](N(C)C)C[C@]2(C)[C@@H](C(C)=O)CC[C@@H]32)C[C@@H]1O [MINAXOLONE] | – | 7.3 | –
CC(=O)[C@H]1CC[C@H]2[C@@H]3CC[C@H]4C[C@H](O)[C@@H](N5CC(C)(C)OC(C)(C)C5)C[C@]4(C)[C@H]3C(=O)C[C@]12C | 6.90 | 8.3 | –
